Screening results (PubChem BioAssay)
NadD block – blocks S. aureus nicotinate mononucleotide adenylyltransferase; inhibition, % at 20 µM; AID 602399; 0.78% of 360,000 active; purified NadD enzyme, colorimetric absorbance read-out; in the data active = inhibition above about 26%
STEP block – inhibitors of human striatal-enriched phosphatase STEP | P54829 | recombinant STEP, OMFP fluorogenic substrate, fluorescence | inhibition, % at 20 µM | 0.25% of 360,000 active;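 active = inhibition at 20 µM, scaled per plate between control wells, above about 37%, limit read from the data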;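 also: 0% = DMSO with enzyme and substrate and 100% = substrate only without enzyme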
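Material: STEP (striatal-enriched tyrosine phosphatase) enzyme, cell-free | Medium: 50 mM Bis-Tris pH 6.0 with 2.5 mM DTT and 0.005% Tween 20 | Read-out: Percent inhibition scaled to no-enzyme and uninhibited-enzyme controls, plate-pattern corrected | Signal: Fluorescence read at 480 nm ex / 540 nm em | Times: 20 min reaction, room temperature, in the dark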
LMPTP block – blocks human LMPTP phosphatase | 0.22% of 360,000 active | P24666 | recombinant LMPTP-A, OMFP fluorogenic substrate, fluorescence intensity | inhibition, % at 20 µM | AID 651560;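 active = compounds that cut the enzyme signal by at least half of the control window in the single-dose screen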;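 also: plate controls were DMSO wells with enzyme plus substrate for no effect and substrate without enzyme for full effect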
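Test system: LMPTP-A phosphatase enzyme; input: 0.625 nM LMPTP-A final; reagent: OMFP substrate, 400 µM final; compound dosing: 20 µM single dose, 3% DMSO; incubation: 50 min dark incubation at room temperature; measured by: endpoint fluorescence intensity from OMFP dephosphorylation; measure: % inhibition relative to no-enzyme and uninhibited control wells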
Scp1 inh – blocks human Scp-1 phosphatase activity; Recombinant Scp1, phosphopeptide, malachite green phosphate absorbance; inhibition, % at 20 µM; 0.88% of 340,000 active;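 active = inhibition above about 50% at 20 µM, limit read from the data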;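 also: plate controls were DMSO wells with enzyme for no effect and wells lacking enzyme for full effect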
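Times: enzyme reaction 45 min at room temperature, colour 5 min, stabilisation 30 min. Material: SCP-1 catalytic fragment, aa 76-261. Medium: Acidic Tris acetate buffer with magnesium and detergent. Signal: colorimetric free-phosphate detection, absorbance 630 nm. Read-out basis: % inhibition of SCP-1 phosphate liberation. Reagent: Phosphorylated 17-residue peptide substrate.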
SUMO1 PPI mod – SUMO1-SIM interaction modulation; SUMO1 binding to a labelled peptide, TR-FRET, 1 h; AID 602429; inhibition, % at 20 µM; P63165; 0.33% of 360,000 active; in the data active = inhibition above about 37%
DNMT1 inh – inhibitors of human DNMT1; P26358; DNMT1 molecular beacon, Hinp1I cleavage, fluorescence; inhibition (reported as % activation of signal), % at 10 µM; 0.83% of 360,000 active; in the data active = inhibition above about 50%
Target sequence (P26358 504-1616 limits assumed): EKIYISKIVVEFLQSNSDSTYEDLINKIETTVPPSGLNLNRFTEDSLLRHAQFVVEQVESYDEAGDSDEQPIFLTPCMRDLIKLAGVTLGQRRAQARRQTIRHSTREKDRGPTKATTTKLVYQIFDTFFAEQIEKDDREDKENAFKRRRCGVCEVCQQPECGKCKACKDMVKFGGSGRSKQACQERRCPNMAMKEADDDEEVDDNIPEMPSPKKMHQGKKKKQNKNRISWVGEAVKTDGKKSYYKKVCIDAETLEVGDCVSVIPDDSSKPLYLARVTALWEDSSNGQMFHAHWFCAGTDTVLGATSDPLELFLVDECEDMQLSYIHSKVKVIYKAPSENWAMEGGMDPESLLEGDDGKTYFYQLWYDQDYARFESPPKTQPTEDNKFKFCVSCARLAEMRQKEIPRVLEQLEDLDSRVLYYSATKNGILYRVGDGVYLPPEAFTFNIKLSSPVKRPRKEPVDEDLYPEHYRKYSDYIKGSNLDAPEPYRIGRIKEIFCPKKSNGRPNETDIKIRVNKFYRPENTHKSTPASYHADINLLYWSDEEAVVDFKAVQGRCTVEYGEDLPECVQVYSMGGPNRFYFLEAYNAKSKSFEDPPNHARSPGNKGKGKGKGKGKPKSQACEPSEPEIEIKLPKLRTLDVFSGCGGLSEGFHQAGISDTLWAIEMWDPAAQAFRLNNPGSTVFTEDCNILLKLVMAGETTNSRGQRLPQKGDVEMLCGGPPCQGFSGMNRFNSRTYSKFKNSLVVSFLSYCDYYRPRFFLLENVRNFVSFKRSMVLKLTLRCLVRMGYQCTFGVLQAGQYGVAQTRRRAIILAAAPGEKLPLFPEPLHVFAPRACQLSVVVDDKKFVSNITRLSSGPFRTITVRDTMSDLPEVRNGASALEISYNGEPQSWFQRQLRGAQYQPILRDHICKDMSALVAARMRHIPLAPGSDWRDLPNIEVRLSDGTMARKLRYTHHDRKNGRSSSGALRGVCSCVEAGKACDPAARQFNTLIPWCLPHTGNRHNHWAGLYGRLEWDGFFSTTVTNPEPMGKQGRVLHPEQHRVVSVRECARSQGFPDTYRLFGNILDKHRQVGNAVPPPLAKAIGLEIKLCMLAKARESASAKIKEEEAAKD
NadD inh conf – NadD (S. aureus) inhibition, single concentration confirmation | inhibition, % at 20 µM | shares compounds with NadD block | AID 624309 | purified S. aureus NadD, colorimetric enzyme assay | 13% of 2,000 active; in the data active = inhibition mostly above about 42%, no sharp cut-off; inactive = mostly below about 42%
* hit, by the source's call. Shown are actives, neighbours in structure and some others; about 2.4% of the full set was active somewhere.

How did Cc1ccc(C)c(NC(=O)CN(C)C(=O)CN2C(=O)NC3(CCc4ccccc43)C2=O)c1 (stereo unspecified) do in these assays?
NadD block: -4; STEP block: -1; LMPTP block: 2; Scp1 inh: -15; SUMO1 PPI mod: 0; DNMT1 inh: 5

Results for O=C(CC12CC3CC(CC(C3)C1)C2)NCCN1CCOCC1 ?
NadD block: 5; STEP block: -1; LMPTP block: 0; Scp1 inh: -9; SUMO1 PPI mod: 2; DNMT1 inh: 5

What do the screens show for `Fc1cc(NC(=S)NCc2ccc(CNC(=S)Nc3ccc(Cl)c(F)c3)cc2)ccc1Cl`?
NadD block: 36*; STEP block: 25; LMPTP block: 1; Scp1 inh: -2; SUMO1 PPI mod: 6; DNMT1 inh: -7; NadD inh conf: 39

What do the screens show for `CCN=C1NN=C(c2cc(C)n(Cc3ccco3)c2C)CS1`?
NadD block: 37*; STEP block: 1; LMPTP block: 2; Scp1 inh: 7; SUMO1 PPI mod: -1; DNMT1 inh: 0; NadD inh conf: 7

How did CCOC(=O)CSc1nc2ccccc2c(=O)n1CC1COc2ccccc2O1 (stereo unspecified) do in these assays?
NadD block: -12; STEP block: 1; LMPTP block: 2; Scp1 inh: -16; SUMO1 PPI mod: 1; DNMT1 inh: -1

Results for O=C(Nc1ccc(Oc2ccc(NC(=O)Nc3ccc([N+](=O)[O-])cc3)cc2)cc1)Nc1ccc([N+](=O)[O-])cc1 ?
NadD block: 32*; STEP block: -4; LMPTP block: 2; Scp1 inh: -13; SUMO1 PPI mod: 1; DNMT1 inh: -10; NadD inh conf: -4

What do the screens show for `COc1ccc(-n2c(SCC(=O)Nc3sc4c(c3C#N)CCCC4)nnc2-c2ccccc2OC)cc1`?
NadD block: 41*; STEP block: 5; LMPTP block: 3; Scp1 inh: 9; SUMO1 PPI mod: 3; DNMT1 inh: -8; NadD inh conf: 45

What do the screens show for `CCCCN(C(=O)c1[nH]c(C)c(C(C)=O)c1C)c1c(N)n(CCCC)c(=O)[nH]c1=O`?
NadD block: -1; STEP block: 1; LMPTP block: -1; Scp1 inh: -6; SUMO1 PPI mod: 3; DNMT1 inh: 2

What do the screens show for `S=c1[nH]nc(Nc2cccc3ccccc23)s1`?
NadD block: 37*; STEP block: 2; LMPTP block: 1; Scp1 inh: -7; SUMO1 PPI mod: -3; DNMT1 inh: -8; NadD inh conf: 44

How did CC(C)(C)c1csc(NC(=O)CCS(=O)(=O)c2ccc(F)cc2)n1 do in these assays?
NadD block: -7; STEP block: 0; LMPTP block: 0; SUMO1 PPI mod: 1; DNMT1 inh: 1

What do the screens show for `COc1ccc(/C=C2\Sc3ccc(C(=O)NCCN4CCCCCC4)cc3N(C)C2=O)cc1`?
NadD block: 47*; STEP block: 7; LMPTP block: 5; Scp1 inh: 0; SUMO1 PPI mod: -50; DNMT1 inh: 18; NadD inh conf: 8

Results for COc1ccc(CCN2C(=O)CCC3=C2CCC3=O)cc1OC ?
NadD block: 2; STEP block: 0; LMPTP block: 0; SUMO1 PPI mod: -5; DNMT1 inh: 9

Results for COc1ccc(C(=O)CC(=O)C(=O)Nc2cc(C)ccc2C)cc1 ?
NadD block: -4; STEP block: 2; LMPTP block: -1; Scp1 inh: -28; SUMO1 PPI mod: -10; DNMT1 inh: 2

What do the screens show for `COc1cc(C2C(C#N)=C(N)Oc3c2ccc2ccccc32)ccc1OCC(=O)Nc1cccc(C)c1` (stereo unspecified)?
NadD block: 30*; STEP block: -3; LMPTP block: 2; Scp1 inh: -7; SUMO1 PPI mod: -4; DNMT1 inh: -15; NadD inh conf: 41

Results for Cc1sc2ncnc(N[C@@H](CCC(=O)O)C(=O)O)c2c1C ?
NadD block: 1; STEP block: -1; LMPTP block: -3; Scp1 inh: 1; SUMO1 PPI mod: 4; DNMT1 inh: 1
